Measurements published in ChEMBL document CHEMBL1932981, “Synthesis of novel 2, 5-dihydrofuran derivatives and evaluation of their anticancer activity” (Eur J Med Chem, 2012).

What was measured:
Type in all cases: functional, cell-based
[1] = Cytotoxicity against human QGY7701 cells after 24 hrs by MTT assay; conditions: QGY7701, 24 h
Procedure, shortened: (§1)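 Cell lines from the Navy Medical College, seeded at 8000 cells/well in 96-well plates. Compounds dissolved in DMSO (stock 10 g/L) and freshly diluted in medium. Dilutions were added in duplicate 24 h after seeding, with incubation continued at 37 °C. Viability read by MTT. IC50 taken as the concentration giving 50% growth inhibition, determined following NCCLS recommendations.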

[2] = system: HeLa; assay: Cytotoxicity against human HeLa cells after 24 hrs by MTT assay; conditions: Homo sapiens, HeLa, 24 h; read-out: IC50; procedure, shortened: as §1
[3] = system: SW480; assay: Cytotoxicity against human SW480 cells after 24 hrs by MTT assay; conditions: SW480, 24 h; procedure, shortened: as §1
[4] = system: A549; assay: Cytotoxicity against human A549 cells after 24 hrs by MTT assay; conditions: Homo sapiens, A549, 24 h; read-out: IC50; procedure, shortened: as §1

Row | Compound | IC50 [1] | IC50 [2] | IC50 [3] | IC50 [4]
1 | C=CC1=C(C(=O)N2CCN(c3cccc(Cl)c3)CC2)C(c2ccc(OC)cc2)OC1 (stereo not given) | > 100 µM | > 100 µM | > 100 µM | 26.8 µM
2 | C=CC1=C(C(=O)NCc2ccc(C)cc2)C(c2ccc(OC)c(OC)c2)OC1 (stereo not given) | 69.1 µM | > 100 µM | > 100 µM | > 100 µM
3 | C=CC1=C(C(=O)N2CCN(c3ccc(F)cc3)CC2)C(c2ccc(OC)cc2)OC1 (stereo not given) | 11 µM | 9.86 µM | > 100 µM | 8.31 µM
4 | C=CC1=C(C(=O)NCCc2cccc(F)c2)C(c2ccc(OC)cc2)OC1 (stereo not given) | > 100 µM | 31.4 µM | > 100 µM | > 100 µM
5 | C=CC1=C(C(=O)NCc2ccc(OC)c(OC)c2)C(c2ccc(F)cc2)OC1 (stereo not given) | 87.3 µM | > 100 µM | > 100 µM | > 100 µM
